According to ChEMBL document CHEMBL1629656, “Oritavancin kills stationary-phase and biofilm Staphylococcus aureus cells in vitro” (Antimicrob Agents Chemother, 2009):
Converted amounts (≈) assume the structure as drawn. The source made the active and inactive calls. No cut-off for these calls is given here.

Key:
Staphylococcus aureus [1] = experiment: Bactericidal activity against exponential-phase methicillin-sensitive Staphylococcus aureus ATCC 29213 grown on nutrient-depleted CAMHB medium at 0.5 ug/ml after 24 hrs by time kill analysis; type: functional, organism-based
Staphylococcus aureus [2] = experiment: Bactericidal activity against stationary-phase methicillin-resistant Staphylococcus aureus ATCC 33591 grown on nutrient-depleted CAMHB medium at 2 ug/ml after 24 hrs by time kill analysis; type: functional, organism-based
Summary of the method: (§1)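 Overnight stationary-phase cultures inoculated at ~10^7 CFU/ml into strain-matched spent CAMHB (pH 7.0, filter-sterilized). Oritavancin was kept at 0.002% polysorbate 80; daptomycin wells had 50 μg/ml CaCl2. Incubation at 37°C, 225 rpm. Samples were charcoal-quenched (25 mg/ml) before plating; points are means of duplicates. Bactericidal means ≥3-log drop at 24 h versus inoculum. ≥3 repeats.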

Staphylococcus aureus [3] = experiment: Antimicrobial activity against exponential-phase methicillin-sensitive Staphylococcus aureus ATCC 29213 assessed as membrane permeability at 4 ug/ml after 30 mins by propidium iodide staining-based fluorescence spectrophotometry; type: functional, organism-based
Summary of the method: (§2)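 Cells prepared as for depolarization, in HEPES-CaCl2 buffer with glucose (exponential) or without (stationary), OD600 0.005. Syto 9 at 5 μM and propidium iodide at 30 μM. Drug added without polysorbate 80. Loss of Syto 9 fluorescence (ex 485/em 535 nm) read for 30 min. Three repeats.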

Staphylococcus aureus [4] = experiment: Bactericidal activity against exponential-phase methicillin-sensitive Staphylococcus aureus ATCC 29213 grown on nutrient-depleted CAMHB medium at 16 ug/ml after 24 hrs by time kill analysis; type: functional, organism-based
Staphylococcus aureus [5] = experiment: Bactericidal activity against stationary-phase methicillin-sensitive Staphylococcus aureus ATCC 29213 assessed as log reduction in bacterial count at 4 ug/ml within 2 hrs by time kill analysis; type: functional
Staphylococcus aureus [6] = experiment: Bactericidal activity against stationary-phase methicillin-sensitive Staphylococcus aureus ATCC 29213 grown on nutrient-depleted CAMHB medium at 16 ug/ml after 24 hrs by time kill analysis; type: functional, organism-based; summary of the method: as §1
Staphylococcus aureus [7] = experiment: Bactericidal activity against stationary-phase methicillin-resistant Staphylococcus aureus ATCC 33591 grown on nutrient-depleted CAMHB medium at 4 ug/ml after 24 hrs by time kill analysis; type: functional, organism-based; summary of the method: as §1
Staphylococcus aureus [8] = experiment: Antimicrobial activity against stationary-phase methicillin-sensitive Staphylococcus aureus ATCC 29213 assessed as membrane permeability at 4 ug/ml after 30 mins by propidium iodide staining-based fluorescence spectrophotometry; type: functional, organism-based; summary of the method: as §2
Staphylococcus aureus [9] = experiment: Antimicrobial activity against stationary-phase methicillin-sensitive Staphylococcus aureus ATCC 29213 membrane depolarization at 4 ug/ml after 30 mins using DiSC3(5) dye based fluorescence spectrophotometry; type: functional, organism-based
Summary of the method: (§3)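 Cells loaded with 1.5 μM DiSC3(5) 30 min in the dark at ambient temperature, diluted to OD600 0.005. Drug added without polysorbate 80. Fluorescence (ex 612/em 665 nm) followed for 30 min. Three repeats.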

Staphylococcus aureus [10] = experiment: Antimicrobial activity against exponential-phase methicillin-sensitive Staphylococcus aureus ATCC 29213 assessed as membrane depolarization at 4 ug/ml after 30 mins using DiSC3(5) dye based fluorescence spectrophotometry; type: functional, organism-based; summary of the method: as §3
Staphylococcus aureus [11] = experiment: Bactericidal activity against exponential-phase methicillin-sensitive Staphylococcus aureus ATCC 29213 grown on nutrient-depleted CAMHB medium at 4 ug/ml after 24 hrs by time kill analysis; type: functional, organism-based
Staphylococcus aureus [12] = experiment: Bactericidal activity against stationary-phase methicillin-sensitive Staphylococcus aureus ATCC 29213 grown on nutrient-depleted CAMHB medium at 4 ug/ml after 24 hrs by time kill analysis; type: functional, organism-based; summary of the method: as §1
Staphylococcus aureus [13] = experiment: Bactericidal activity against stationary-phase vancomycin-resistant Staphylococcus aureus isolate VRS5 grown on nutrient-depleted CAMHB medium at 4 ug/ml after 24 hrs by time kill analysis; type: functional, organism-based; summary of the method: as §1
Staphylococcus aureus [14] = experiment: Bactericidal activity against exponential-phase methicillin-sensitive Staphylococcus aureus ATCC 29213 assessed as log reduction in bacterial count at 4 ug/ml within 2 hrs by time kill analysis; type: functional
Staphylococcus aureus [15] = experiment: Bactericidal activity against stationary-phase vancomycin-resistant Staphylococcus aureus isolate VRS5 grown on nutrient-depleted CAMHB medium at 2 ug/ml after 24 hrs by time kill analysis
Staphylococcus aureus [16] = experiment: Antimicrobial activity against methicillin-sensitive Staphylococcus aureus ATCC 29213 planktonic cells by broth microdilution method in presence of 0.002% polysorbate 80; type: functional
Staphylococcus aureus [17] = experiment: Antimicrobial activity against methicillin-sensitive Staphylococcus aureus ATCC 29213 assessed as inhibition of biofilm formation after 24 hrs by serial dilution method in presence of 0.002% polysorbate 80; type: functional
Staphylococcus aureus [18] = experiment: Bacteriostatic activity against stationary-phase vancomycin-resistant Staphylococcus aureus isolate VRS5 grown on nutrient-depleted CAMHB medium at 8 ug/ml after 24 hrs by time kill analysis; type: functional, organism-based; summary of the method: as §1
Staphylococcus aureus [19] = experiment: Antimicrobial activity against 4.6 X 10^6 CFU/peg methicillin-susceptible Staphylococcus aureus ATCC 29213 planktonic cells by broth microdilution method
Staphylococcus aureus [20] = experiment: Bacteriostatic activity against stationary-phase methicillin-resistant Staphylococcus aureus ATCC 33591 grown on nutrient-depleted CAMHB medium at 8 ug/ml after 24 hrs by time kill analysis; type: functional, organism-based; summary of the method: as §1
Staphylococcus aureus [21] = experiment: Antimicrobial activity against methicillin-resistant Staphylococcus aureus ATCC 33591 planktonic cells by broth microdilution method in presence of 0.002% polysorbate 80; type: functional
Homo sapiens = experiment: fCmax in human at 450 […]; type: ADME, organism-based; settings: in vivo
Staphylococcus aureus [22] = experiment: Antimicrobial activity against vancomycin-resistant Staphylococcus aureus isolate VRS5 planktonic cells by broth microdilution method in presence of 0.002% polysorbate 80; type: functional
Staphylococcus aureus [23] = experiment: Antimicrobial activity against methicillin-resistant Staphylococcus aureus ATCC 33591 assessed as inhibition of biofilm formation after 24 hrs by serial dilution method in presence of 0.002% polysorbate 80; type: functional
Staphylococcus aureus [24] = experiment: Antimicrobial activity against exponential-phase methicillin-sensitive Staphylococcus aureus ATCC 29213 grown on nutrient-depleted CAMHB medium assessed as membrane permeability at 16 ug/ml after 30 mins by propidium iodide staining-based fluorescence spectrophotometry; type: functional, organism-based
Summary of the method: (§4)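 Cells prepared as for depolarization: exponential-phase ATCC 29213 in HEPES-CaCl2 buffer with 5 mM glucose, stationary-phase without glucose, final OD600 0.005. Stained with 5 μM Syto 9 plus 30 μM propidium iodide. Fluorescence (ex 485/em 535 nm) monitored for 30 min after drug addition, without polysorbate 80. Three repeats; one shown.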

Staphylococcus aureus [25] = experiment: Antimicrobial activity against stationary-phase methicillin-sensitive Staphylococcus aureus ATCC 29213 grown on nutrient-depleted CAMHB medium assessed as membrane depolarization at 16 ug/ml after 30 mins using DiSC3(5) dye based fluorescence spectrophotometry; type: functional, organism-based
Summary of the method: (§5)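 MSSA ATCC 29213 exponential-phase cells (OD600 ≈0.25 subculture in CAMHB) or stationary-phase cells were washed in 10 mM HEPES-Cl pH 7.5 with 50 μg/ml CaCl2; buffer had 5 mM glucose for exponential cells and none for stationary cells. Cells were loaded with 1.5 μM DiSC3(5) for 30 min in the dark, then diluted to OD600 0.005. Drug was added without polysorbate 80 and fluorescence (ex 612/em 665 nm) followed in real time for 30 min. Three repeats; one shown.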

Staphylococcus aureus [26] = experiment: Inhibition of cell division in stationary-phase methicillin-resistant Staphylococcus aureus ATCC 43300 assessed as absence of appearance of septal midline at 16 ug/ml by transmission electron microscopy; type: functional, organism-based
Summary of the method: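 Stationary-phase MRSA ATCC 43300 (5 × 10^7 CFU/ml) exposed for 3 h in nutrient-depleted CAMHB. Cells were fixed in 2.5% glutaraldehyde, post-fixed in 2% osmium tetroxide and en bloc stained with uranyl acetate. Samples were ethanol-dehydrated, embedded in LR White, thin-sectioned, and stained with uranyl acetate/lead citrate. Septa were viewed by TEM at 100 kV.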

Staphylococcus aureus [27] = experiment: Antimicrobial activity against vancomycin-resistant Staphylococcus aureus isolate VRS5 assessed as inhibition of biofilm formation after 24 hrs by serial dilution method in presence of 0.002% polysorbate 80; type: functional
Staphylococcus aureus [28] = experiment: Antimicrobial activity against exponential-phase methicillin-sensitive Staphylococcus aureus ATCC 29213 grown on nutrient-depleted CAMHB medium assessed as membrane depolarization at 16 ug/ml after 30 mins using DiSC3(5) dye based fluorescence spectrophotometry; type: functional, organism-based; summary of the method: as §5
Staphylococcus aureus [29] = experiment: Antimicrobial activity against stationary-phase methicillin-sensitive Staphylococcus aureus ATCC 29213 grown on nutrient-depleted CAMHB medium assessed as membrane permeability at 16 ug/ml after 30 mins by propidium iodide staining-based fluorescence spectrophotometry; type: functional, organism-based; summary of the method: as §4
Staphylococcus aureus [30] = experiment: Bactericidal activity against stationary-phase vancomycin-resistant Staphylococcus aureus isolate VRS5 grown on nutrient-depleted CAMHB medium 16 ug/ml after 24 hrs by time kill analysis; type: functional, organism-based; summary of the method: as §1
Staphylococcus aureus [31] = experiment: Bactericidal activity against exponential-phase methicillin-sensitive Staphylococcus aureus ATCC 29213 assessed as log reduction in bacterial count at 16 ug/ml within 15 mins by time kill analysis; type: functional
Summary of the method: (§6)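 Short (2-h) time-kill of ATCC 29213 at OD600 0.005 (~10^6 CFU/ml) in 10 mM HEPES-Cl pH 7.5 with 50 μg/ml CaCl2. Exponential cells had 5 mM glucose and stationary cells none. Oritavancin was tested without polysorbate 80; viable counts were taken by serial dilution plating. Three repeats; one shown.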

Staphylococcus aureus [32] = experiment: Antimicrobial activity against 4.6 X 10^6 CFU/peg methicillin-susceptible Staphylococcus aureus ATCC 29213 assessed as inhibition of biofilm formation after 24 hrs by serial dilution method
Staphylococcus aureus [33] = experiment: Bactericidal activity against stationary-phase methicillin-sensitive Staphylococcus aureus ATCC 29213 assessed as log reduction in bacterial count at 16 ug/ml within 2 hrs by time kill analysis; type: functional; summary of the method: as §6

Structure (SMILES)	Activity (Staphylococcus aureus [1])	Activity (Staphylococcus aureus [2])	Activity (Staphylococcus aureus [4])	Activity (Staphylococcus aureus [6])	Activity (Staphylococcus aureus [7])	Activity (Staphylococcus aureus [11])	Activity (Staphylococcus aureus [12])	Activity (Staphylococcus aureus [13])	Activity (Staphylococcus aureus [15])	MIC (Staphylococcus aureus [16]) [µg/mL]	MBEC (Staphylococcus aureus [17]) [µg/mL]	MIC (Staphylococcus aureus [22]) [µg/mL]	MBEC (Staphylococcus aureus [23])	also measured
CCCCCCCCCC(=O)N[C@@H](Cc1c[nH]c2ccccc12)C(=O)N[C@H](CC(N)=O)C(=O)N[C@@H](CC(=O)O)C(=O)N[C@@H]1C(=O)NCC(=O)N[C@@H](CCCN)C(=O)N[C@@H](CC(=O)O)C(=O)N[C@H](C)C(=O)N[C@@H](CC(=O)O)C(=O)NCC(=O)N[C@H](CO)C(=O)N[C@@H]([C@H](C)CC(=O)O)C(=O)N[C@@H](CC(=O)c2ccccc2N)C(=O)O[C@@H]1C	Active	Active	Active	inactive	Active	Active	inactive	inactive	inactive	–	–	–	–	Activity (Staphylococcus aureus [3]): Active; FC (Staphylococcus aureus [5]): 0.7; Activity (Staphylococcus aureus [8]): inactive; Activity (Staphylococcus aureus [9]): inactive; Activity (Staphylococcus aureus [10]): Active; FC (Staphylococcus aureus [14]): 3.4
CC(=O)NC[C@H]1CN(c2ccc(N3CCOCC3)c(F)c2)C(=O)O1 [LINEZOLID]	–	–	–	–	–	–	–	–	–	8	>128	–	–	Activity (Staphylococcus aureus [18]): inactive; MIC (Staphylococcus aureus [19]): 8 µg/mL (≈ 23.7 µM); Activity (Staphylococcus aureus [20]): inactive
CO[C@H]1/C=C/O[C@@]2(C)Oc3c(C)c(O)c4c(O)c(c(/C=N/N5CCN(C)CC5)c(O)c4c3C2=O)NC(=O)/C(C)=C\C=C\[C@H](C)[C@H](O)[C@@H](C)[C@@H](O)[C@@H](C)[C@H](OC(C)=O)[C@@H]1C [RIFAMPIN]	–	Active	–	–	Active	–	–	inactive	inactive	< 0.02	4	< 0.03	0.25 µg/mL	MIC (Staphylococcus aureus [21]): < 0.03 µg/mL; fCmax (Homo sapiens): 2 µg/mL
CN[C@H](CC(C)C)C(=O)N[C@H]1C(=O)N[C@@H](CC(N)=O)C(=O)N[C@H]2C(=O)N[C@H]3C(=O)N[C@H](C(=O)N[C@H](C(=O)O)c4cc(O)cc(O)c4-c4cc3ccc4O)[C@H](O)c3ccc(c(Cl)c3)Oc3cc2cc(c3O[C@@H]2O[C@H](CO)[C@@H](O)[C@H](O)[C@H]2O[C@H]2C[C@](C)(N)[C@H](O)[C@H](C)O2)Oc2ccc(cc2Cl)[C@H]1O [VANCOMYCIN]	Active	–	Active	inactive	–	Active	inactive	–	–	–	>128	> 128	>=128 ug ml-1	Activity (Staphylococcus aureus [24]): inactive; Activity (Staphylococcus aureus [25]): inactive; inhibition (Staphylococcus aureus [26]): inactive; MBEC (Staphylococcus aureus [27]): >128 µg/mL; Activity (Staphylococcus aureus [28]): inactive; Activity (Staphylococcus aureus [29]): inactive; Activity (Staphylococcus aureus [30]): inactive; Activity (Staphylococcus aureus [31]): inactive; MBEC (Staphylococcus aureus [32]): >128 µg/mL; Activity (Staphylococcus aureus [33]): inactive
